TRPC4 PAM: allosteric potentiators of mouse TRPC4 channel; B-score at 10 µM; actives 0.42% (n = 310,000); HEK293 TRPC4beta/mu-opioid, DAMGO EC20, Fluo-4 Ca2+ flux; stronger effect = higher value; Q9QUQ5;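 active = B-score of calcium response area above 5 SD of library B-scores, with initial fluorescence ratio within 5 SD of library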;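 also: B-score of integrated fluorescence ratio over time as area under calcium response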
TRPC6 act: mouse TRPC6 channel activation; B-score at 10 µM; actives 0.13% (n = 310,000); HEK293-TRPC6 membrane potential dye fluorescence; stronger effect = higher value;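 active = B-score of the integrated fluorescence ratio above library mean plus 3 SD, and starting fluorescence ratio within library mean plus 5 SD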;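 also: higher score means more depolarization so channel activation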
Target sequence (Q61143 whole entry, looked up): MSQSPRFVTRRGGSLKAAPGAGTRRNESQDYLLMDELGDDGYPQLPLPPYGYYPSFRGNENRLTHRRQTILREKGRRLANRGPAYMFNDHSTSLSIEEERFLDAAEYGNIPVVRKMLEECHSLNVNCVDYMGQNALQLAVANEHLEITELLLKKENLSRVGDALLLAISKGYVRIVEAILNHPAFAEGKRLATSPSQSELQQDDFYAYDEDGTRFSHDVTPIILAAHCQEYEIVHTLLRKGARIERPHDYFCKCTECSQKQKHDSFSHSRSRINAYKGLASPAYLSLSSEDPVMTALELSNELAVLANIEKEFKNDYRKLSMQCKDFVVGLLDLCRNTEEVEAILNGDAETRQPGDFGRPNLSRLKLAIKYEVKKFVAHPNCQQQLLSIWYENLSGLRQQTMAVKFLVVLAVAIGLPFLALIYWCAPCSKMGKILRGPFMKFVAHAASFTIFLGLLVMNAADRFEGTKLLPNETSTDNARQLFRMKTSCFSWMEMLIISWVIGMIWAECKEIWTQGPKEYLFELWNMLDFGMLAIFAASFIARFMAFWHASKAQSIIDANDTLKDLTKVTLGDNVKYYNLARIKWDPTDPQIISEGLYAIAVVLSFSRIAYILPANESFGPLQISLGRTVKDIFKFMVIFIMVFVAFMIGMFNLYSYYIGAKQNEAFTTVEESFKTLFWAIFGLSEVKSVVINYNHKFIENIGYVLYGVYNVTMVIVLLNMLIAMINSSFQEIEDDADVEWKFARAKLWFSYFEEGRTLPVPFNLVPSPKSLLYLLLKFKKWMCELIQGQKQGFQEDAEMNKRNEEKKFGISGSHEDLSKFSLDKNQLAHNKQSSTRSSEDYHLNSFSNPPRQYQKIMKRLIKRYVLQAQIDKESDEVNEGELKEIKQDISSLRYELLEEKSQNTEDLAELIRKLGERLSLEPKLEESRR
TRPC6 inh: blocks the mouse TRPC6 cation channel. HEK293-TRPC6, membrane potential dye, ACh-evoked depolarization; stronger effect = lower value. AID 2553. B-score at 10 µM. Q61143. actives 1.1% (n = 310,000);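 active = B-score under library mean minus 3 SD, initial fluorescence not abnormally high, positive integrated signal ratio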;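 also: B-score derived from integrated fluorescence ratio over the kinetic read; more negative B-score means stronger inhibition of depolarization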
TRPC4 block: TRPC4 (mouse) channel inhibition. B-score at 10 µM. actives 0.39% (n = 300,000). HEK293 TRPC4beta/mu-opioid, DAMGO-evoked Fluo4 calcium flux; stronger effect = lower value. Q9QUQ5;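 active = B-score over 3 SD under the library average, no early fluorescence shift, positive overall ratio signal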
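System: stable TRPC4beta/mu-opioid receptor HEK293 cells; Dosing: single-point compound dosing; Measured by: Fluo4 Ca2+ flux fluorescence; Read-out basis: per-well B score of integrated baseline-normalized Fluo4 ratio.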
TRPC4 agonist: opens the mouse TRPC4 cation channel; Q9QUQ5; HEK293 TRPC4beta/mu-opioid, Fluo4 calcium fluorescence; stronger effect = higher value; B-score at 10 µM; actives 0.49% (n = 310,000); AID 2237;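 active = B-score above 5 SD of library B-scores, and initial fluorescence ratio not above library mean plus 5 SD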;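 also: positive B-score marks a calcium rise read as TRPC4 activation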
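Incubation: 45 min room-temperature Fluo4 loading, 110 s read / System: HEK293 cells stably co-expressing mouse TRPC4beta and mu-opioid receptor / Signal: Fluo4 fluorescence, kinetic / Control set: buffer (low) and maximal DAMGO (high) / Measure: integrated baseline-normalised fluorescence ratio, converted to per-well B score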
* hit, by the source's call. The list is not random: actives were taken first. Their share in the collection is about 2.3%.

What do the screens show for `CCONc1ncnc2nonc12`?
TRPC4 PAM: inactive; TRPC6 act: inactive; TRPC6 inh: inactive; TRPC4 block: inactive; TRPC4 agonist: inactive

Results for Cc1ccc(-c2nn3cnnc3c3ccccc23)cc1C ?
TRPC4 PAM: inactive; TRPC6 act: inactive; TRPC6 inh: inactive; TRPC4 block: inactive; TRPC4 agonist: inactive

How did O=Cc1cc(N=Nc2ccccc2Cl)ccc1O do in these assays?
TRPC4 PAM: inactive; TRPC6 act: inactive; TRPC6 inh: inactive; TRPC4 block: -7*; TRPC4 agonist: inactive

What do the screens show for `COC(=O)c1cccc(Oc2nc3c(c(=O)n(C)c(=O)n3C)n2Cc2ccc(C)cc2)c1`?
TRPC4 PAM: inactive; TRPC6 act: inactive; TRPC6 inh: inactive; TRPC4 block: -6*; TRPC4 agonist: inactive

How did Cc1cc(OCCCn2ccnc2)ccc1[N+](=O)[O-] do in these assays?
TRPC4 PAM: 21*; TRPC6 act: inactive; TRPC6 inh: inactive; TRPC4 block: inactive; TRPC4 agonist: 43*

What do the screens show for `Cc1cccc(NC(=O)CSc2ncnc3sc(C)cc23)c1`?
TRPC4 PAM: inactive; TRPC6 act: inactive; TRPC6 inh: inactive; TRPC4 block: inactive; TRPC4 agonist: inactive

Results for COc1ccccc1C(=O)Nc1ccc2c(c1)CCCN2C(=O)c1cccs1 ?
TRPC4 PAM: inactive; TRPC6 act: inactive; TRPC6 inh: inactive; TRPC4 block: -6*; TRPC4 agonist: inactive

What do the screens show for `Cc1ccccc1NC(=O)NCCCN1CCN(c2ccccc2)CC1`?
TRPC4 PAM: inactive; TRPC6 act: inactive; TRPC6 inh: inactive; TRPC4 block: inactive; TRPC4 agonist: inactive

Results for OC12CCCCC1C(c1ccc3c(c1)OCO3)N(Cc1ccc(F)cc1)CC2 (centres undefined) ?
TRPC4 PAM: inactive; TRPC6 act: inactive; TRPC6 inh: inactive; TRPC4 block: inactive; TRPC4 agonist: 48*

What do the screens show for `CC(CCc1ccccc1)NC(=O)C1CCC1` (centres undefined)?
TRPC4 PAM: inactive; TRPC6 act: inactive; TRPC6 inh: inactive; TRPC4 block: inactive; TRPC4 agonist: inactive

Results for Cc1cc(C(C)(C)C)cc(S(=O)(=O)Nc2cccc(C(=O)O)c2)c1C ?
TRPC4 PAM: 16*; TRPC6 act: inactive; TRPC6 inh: inactive; TRPC4 block: inactive; TRPC4 agonist: inactive

Results for CCCC1Cc2[nH]c(=O)c(C#N)cc2CO1 (centres undefined) ?
TRPC4 PAM: inactive; TRPC6 act: inactive; TRPC6 inh: inactive; TRPC4 block: inactive; TRPC4 agonist: inactive

What do the screens show for `CCc1ccc(NC(=O)C(C)Sc2nc(-c3ccco3)c(C#N)c(=O)[nH]2)cc1` (centres undefined)?
TRPC4 PAM: inactive; TRPC6 act: inactive; TRPC6 inh: inactive; TRPC4 block: inactive; TRPC4 agonist: inactive

How did CCSc1nc(-c2ccccc2)nc2c1CCCC2 do in these assays?
TRPC4 PAM: inactive; TRPC6 act: inactive; TRPC6 inh: inactive; TRPC4 block: inactive; TRPC4 agonist: inactive

How did O=C(NC1CCCCCCC1)c1cnccn1 do in these assays?
TRPC4 PAM: 12*; TRPC6 act: inactive; TRPC6 inh: inactive; TRPC4 block: inactive; TRPC4 agonist: inactive

How did CCCN1CCN(C(=O)Cn2c(=O)oc3cc(S(=O)(=O)NCc4ccccc4)ccc32)CC1 do in these assays?
TRPC4 PAM: inactive; TRPC6 act: inactive; TRPC6 inh: inactive; TRPC4 block: inactive; TRPC4 agonist: 104*

How did CCC1CCCCN1Cc1nc2c(c(=O)n(C)c(=O)n2C)n1Cc1ccccc1 (centres undefined) do in these assays?
TRPC4 PAM: inactive; TRPC6 act: inactive; TRPC6 inh: inactive; TRPC4 block: -6*; TRPC4 agonist: inactive

Results for Cc1sc2nc(CSc3ccccc3)nc(NCCN(C)C)c2c1C ?
TRPC4 PAM: inactive; TRPC6 act: inactive; TRPC6 inh: inactive; TRPC4 block: inactive; TRPC4 agonist: 176*

Screening data as filed in PubChem.
